This is an account of results in ChEMBL document CHEMBL1155758, “Heliotropium huascoense resin exudate: chemical constituents and defensive properties” (J Nat Prod, 2001).

Calls of active or inactive are those of the source. The rule behind the calls is not given here. Some results are limits rather than exact numbers.

The test system of one assay is Myzus persicae. Nature of the assay: Antifeedant activity against Myzus persicae apterous adults. In kind it is functional, organism-based. Put shortly: (§1)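 Choice feeding bioassay using adult beetles, newly emerged fifth-instar larvae or apterous adult aphids. Percent feeding inhibition (FI) and percent settling inhibition (SI) were calculated as previously described. Compounds giving FR/SI > 50% were taken into a dose-response test, with EC50 (dose giving 50% feeding reduction) obtained by linear regression of %FR or %SI on log dose.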

The subject of assay [1] is Leptinotarsa decemlineata. Nature of the assay: Antifeedant activity against Leptinotarsa decemlineata adults at 50 ug/cm'2 by choice test. In kind it is functional. Put shortly: as §1
In assay [2] the test system is Leptinotarsa decemlineata. Nature of the assay: Antifeedant activity against Leptinotarsa decemlineata adults by choice test. Format: functional, organism-based. Put shortly: as §1
The test system of assay [3] is Leptinotarsa decemlineata. Nature of the assay: Antifeedant activity against Leptinotarsa decemlineata adults at 50 ug/cm'2 by no-choice test. In kind it is functional.
For assay [4], the system named is Leptinotarsa decemlineata. Nature of the assay: Antifeedant activity against Leptinotarsa decemlineata adults by no-choice test. In kind it is functional, organism-based.
Assay [5] deals with Leptinotarsa decemlineata. The assay can be described thus: Insecticidal activity against Leptinotarsa decemlineata adults assessed as mortality at 10 ug/insect dosed in to hemolymph injection after 72 hrs. In kind it is functional. Put shortly: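 Adult Colorado potato beetles, 20 per compound, each injected into the hemolymph with 10 µg of compound dissolved in DMSO. Mortality was scored for up to 3 days after injection. Percent mortality was analysed with contingency tables and corrected by Abbott's formula.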

Assay [6] relates to Spodoptera littoralis. Nature of the assay: Antifeedant activity against fifth instar Spodoptera littoralis L6 larvae at 100 ug/cm'2. Format: functional. Put shortly:
as §1

Assay [7] concerns Spodoptera littoralis. Nature of the assay: Antifeedant activity against fifth instar Spodoptera littoralis L6 larvae. Format: functional, organism-based. Put shortly:
as §1

Assay [8] has as its system Spodoptera littoralis. Nature of the assay: Antifeedant activity against fifth instar Spodoptera littoralis L6 larvae assessed as weight gain at 20 ug/insect, po relative to control. Format: functional. Put shortly: (§2)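 Larval consumption and biomass gain were expressed as % of control. Significance versus control was tested at p < 0.05 with LSD. A second ANCOVA was run on biomass gain with food consumption as covariate to detect postingestive effects.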

Assay [9] concerns Spodoptera littoralis. The assay can be described thus: Antifeedant activity against fifth instar Spodoptera littoralis L6 larvae assessed as food consumption at 20 ug/insect, po relative to control. In kind it is functional. Put shortly:
as §2

Another assay deals with Fusarium verticillioides. Nature of the assay: Antifungal activity against Fusarium moniliforme assessed as inhibition of mycelial growth at 0.5 mg/mL. The following applies: read-out: GI. In kind it is functional. Put shortly: (§3)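 Single-dose test at 0.5 mg/mL against the plant pathogens; activity estimated as percent mycelial growth inhibition.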
The subject of the next assay is Aspergillus niger. The assay can be described thus: Antifungal activity against Aspergillus niger assessed as inhibition of mycelial growth at 0.5 mg/mL. As to conditions: read-out: GI. In kind it is functional. Put shortly:
as §3

For assay [10], the system named is Spodoptera littoralis. The assay can be described thus: Antifeedant activity against fifth instar Spodoptera littoralis L6 larvae at 50 ug/cm'2. Format: functional. Put shortly:
as §1

As for `COC(=O)c1ccc2c(c1)C[C@@]1(O2)[C@@H](C)CC[C@@H](O)C1(C)C` [FILIFOLINOL], the result in the assay on Myzus persicae was inactive. Moreover, the Activity came to 16.82% in assay [1]; 42.4% in [3]; 20% in [5]; 34.6% in the assay with Spodoptera littoralis [6]; 120.9% in the assay on Spodoptera littoralis [8]; 120.2% in the assay on Spodoptera littoralis [9]. In addition, the EC50 is recorded as above 50 ug.cm'-2 in assay [2], above 50 ug.cm'-2 in assay [4] and above 100 ug.cm'-2 with Spodoptera littoralis [7]. Moreover, the inhibition of growth at 500 µg/mL in the assay with Fusarium verticillioides turned out to be 61%; in the assay with Aspergillus niger it was 36%.
Regarding `COC(=O)c1ccc(OC)c(C[C@@H]2C(C)(C)C(=O)C=C[C@@]2(C)O)c1`, in the assay with Myzus persicae, the outcome was inactive. The Activity in assay [1] amounted to 55.4%; in [3], 81.82%; in assay [5] it was 0%; with Spodoptera littoralis [10], 71.8%; with Spodoptera littoralis [8], 66.1%; with Spodoptera littoralis [9] it was 75.9%. Besides, the EC50 in assay [2] came to 50 ug.cm'-2; in assay [4] it was 24.19 ug.cm'-2; with Spodoptera littoralis [7], 17.4 ug.cm'-2.
For the molecule `COc1ccc(C(=O)O)cc1C[C@@H]1C(C)(C)C(=O)C=C[C@@]1(C)O` (relative stereo), the outcome in the assay with Myzus persicae was inactive. The Activity turned out to be 37% in assay [1]; 56.1% in [3]; 0% in [5]; 0% with Spodoptera littoralis [10]; 126.2% in the assay with Spodoptera littoralis [8]; 113.1% in the assay on Spodoptera littoralis [9]. Further, the EC50 is reported as above 50 ug.cm'-2 in [2], 50 ug.cm'-2 in [4] and above 100 ug.cm'-2 in the assay with Spodoptera littoralis [7].
As to `C[C@@H]1CC[C@@H]2C(C)(C)C[C@]3(C)CC=C[C@]123` [SILPHINENE], the EC50 in assay [2] is 0.27 ug.cm'-2; in assay [4], 2.7 ug.cm'-2. Besides, the Activity in assay [5] came out at 24%.
